Source: PubChem
In the library only some 4% were active in any assay of this set; here they are far more common.
Smad3 FoxH1 inh: Smad3 (human) transcription factor binding inhibition; inhibition, % at 25 µM; TR-FRET Smad3/Dy647-FoxH1 peptide binding, europium anti-His; actives 0.29% (n = 88,000); P84022;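 active means compounds that reduce the energy-transfer binding signal between the protein and its labelled peptide by more than half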;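 further: 0% = Smad3 plus labelled peptide maximal FRET and 100% = peptide-only background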
ERb SRC1 inh: blocks coactivator binding to human estrogen receptor beta; Q92731; TR-FRET ER-beta LBD / SRC1-Cy5 peptide binding; receptor agonist-loaded with 1 µM estradiol; inhibition, % at 25.6 µM; actives 1.3% (n = 86,000);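 active means compounds whose percent inhibition of the receptor-coactivator binding signal exceeds about 50% in the single-dose screen, limit read from the data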;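 further: 0% = receptor plus peptide wells without compound and 100% = peptide-only wells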
Target sequence (Q92731 whole entry, looked up, the tested form may be a part): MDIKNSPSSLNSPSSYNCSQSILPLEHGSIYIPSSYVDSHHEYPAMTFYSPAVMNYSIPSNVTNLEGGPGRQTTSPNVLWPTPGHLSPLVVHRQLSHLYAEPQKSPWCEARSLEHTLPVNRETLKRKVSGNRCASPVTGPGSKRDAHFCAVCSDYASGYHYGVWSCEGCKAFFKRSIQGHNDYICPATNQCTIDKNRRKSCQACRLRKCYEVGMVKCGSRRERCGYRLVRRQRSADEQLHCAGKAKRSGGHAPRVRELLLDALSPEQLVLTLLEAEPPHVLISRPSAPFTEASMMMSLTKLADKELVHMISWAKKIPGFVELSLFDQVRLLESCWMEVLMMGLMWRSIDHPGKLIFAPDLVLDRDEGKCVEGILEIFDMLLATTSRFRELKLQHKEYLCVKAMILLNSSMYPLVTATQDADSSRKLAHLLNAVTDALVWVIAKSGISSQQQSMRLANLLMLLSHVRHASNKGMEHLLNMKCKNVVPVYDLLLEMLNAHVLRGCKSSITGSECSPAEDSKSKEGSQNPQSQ
FAK blocker: inhibitors of human focal adhesion kinase; Q05397; biochemical FAK kinase activity assay; inhibition, %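 (tested at 7 µM)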; actives 0.84% (n = 97,000); AID 727; in the data active means inhibition above about 19%;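 further: 0% = DMSO and 100% = reference compound high control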
ERa coact inh: ER-alpha (human) coactivator binding inhibition | actives 1.7% (n = 86,000) | TR-FRET ER-alpha LBD / SRC-1 peptide, estradiol-bound | inhibition, % at 25.6 µM; in the data active means inhibition above about 50%;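 further: 0% = receptor plus peptide control and 100% = peptide only without receptor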
ERa coact pot: enhances coactivator binding to human estrogen receptor alpha. P03372. TR-FRET ERalpha-LBD/SRC-Cy5 coactivator binding, 2 h; 100 = basal binding, no effect. coactivator binding (% of control), % at 25.6 µM. actives 1.3% (n = 86,000). AID 639; in the data active means activity above about 200%;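 further: binding measured in presence of low estradiol as agonist stimulus; 0% = peptide alone without receptor and 100% = receptor with peptide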
Rev-RRE block: HIV Rev-RRE protein-RNA interaction inhibition. Rev peptide-RRE RNA binding, FRET. P05866. actives 0.79% (n = 97,000). inhibition, % at 8 µM;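 active means inhibition above the screen-wide mean plus 3 SD, cut at about 35% in these data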;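 further: 0% = median DMSO wells and 100% = median Neomycin B control wells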
Target sequence (P05866 whole entry, looked up): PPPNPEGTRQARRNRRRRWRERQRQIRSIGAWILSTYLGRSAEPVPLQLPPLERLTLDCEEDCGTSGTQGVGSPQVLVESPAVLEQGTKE
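Assay system: labelled RRE RNA duplex and labelled Rev peptide / Medium: HEPES pH 7.5 salt buffer with EDTA / Reagent: labelled Rev peptide / Schedule: 5 + 15 min at 25 °C / Signal: FRET, excitation 480 nm, emission 540 nm donor and 671 nm acceptor / Benchmarks: DMSO and neomycin B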
* hit, by the source's call; nt = no result given; [ ] = another dose, or the depositor's remark.

SMILES	Smad3 FoxH1 inh	ERb SRC1 inh	FAK blocker	ERa coact inh	ERa coact pot	Rev-RRE block
C[N+](C)(C)c1ncnc2c1ncn2[C@@H]1CCCCO1	7.6	nt	nt	nt	nt	nt
CC1=NNC(=S)NCCCN2CCN(CCCNC(=S)NN=C(C)C=NNC(=S)NCCCN3CCN(CCCNC(=S)NN=C1)CC3)CC2	19.4	nt	nt	nt	nt	nt
COc1cc(/C=C/C(=O)CC(=O)/C=C/c2ccc(O)c(OC)c2)ccc1O	-17.2	59.5*[fluorescence artefact?]	nt	37.5	33.4	nt
O=P(O)(CCP(=O)(O)c1ccccc1)c1ccccc1	1.2	nt	nt	nt	nt	nt
Cc1ccccc1-c1nc(-c2ccc(NC(=O)c3ccc(Br)o3)cc2)no1	-8.6	39.2	-7.7	44.9	265.2*	3.7
N#C/C(=C\Nc1ccccn1)C(=O)C1CC1	-17.2	nt	nt	nt	nt	nt
c1ccc2c(c1)c1ccccc1n2Cn1c2ccccc2c2ccccc21	-18.3	nt	nt	nt	nt	nt
c1cc(CSSCc2ccncc2)ccn1	39.4	nt	nt	nt	nt	nt
CN(CC(=O)Nc1sccc1C#N)C1CCCCC1	-11.2	60.1*[fluorescence artefact?]	11.7	79.2*[fluorescence artefact?]	36.2	12.7
Cn1c(SCC(=O)Nc2sc3c(c2C#N)CCC3)nnc1C1COc2ccccc2O1 (stereo not given)	-4.8	40.8	2.0	65.6*[fluorescence artefact?]	68.8	6.1
N#CC(C(=O)Nc1ccccc1)=C1CCCCC1	-4.1	74.1*	nt	-0.6	89.8	nt
Cn1c(=O)c2[nH]c(CCCCC(=O)O)nc2n(C)c1=O	1.9	nt	nt	nt	nt	nt
CN1CCN(S(=O)(=O)c2ccc3ccccc3c2)CC1	3.3	-7.4	-1.8	-5.2	130.2	7.3
CCn1nc(C)c(NC(=O)/C=C/c2ccc(OC)c(COc3ccc(Cl)cc3Br)c2)c1C	-4.1	51.6*[fluorescence artefact?]	15.7	95.1*[fluorescence artefact?]	310.6*[fluorescence artefact?]	0.4
N#CC1=C(N)OC2=C(C(=O)CCC2)C1c1ccccc1 (stereo not given)	-7.4	-2.5	5.3	-1.2	119.6	6.1
O=C(O)C12CC3(C(=O)O)CC(C(=O)O)(CC(C(=O)O)(C1)C3=O)C2=O	8.6	nt	nt	nt	nt	nt
O=C(OCc1cc(=O)n2c(n1)sc1ccccc12)c1ccc2c(=O)n3c(nc2c1)CCC3	8.2	49.1	nt	79.0*[fluorescence artefact?]	29.0	nt
COC(=O)C1C2C=CC3(CN(Cc4ccco4)C(=O)C13)O2 (stereo not given)	-9.1	-5.9	3.3	-14.2	85.2	9.9
Cc1cc(Cl)nc(NC(=O)CSc2ccc(Cl)cc2)n1	-8.0	nt	nt	nt	nt	nt
COc1cc(NC(=O)c2cccs2)c(OC)cc1NC(=O)CCn1nnc2ccccc21	-9.4	51.2*[fluorescence artefact?]	-0.9	-0.5	111.9	7.3
NC(=O)N/N=C1\CC[C@H](O)C[C@@H]1CC(=O)O	-7.4	nt	nt	nt	nt	nt
COc1ccccc1NC(=O)CCn1c(=O)sc2ccccc21	2.7	-3.6	0.8	-0.4	100.0	6.6
Cc1ccc(-c2nnn(CC(=O)Nc3ccc(S(=O)(=O)N4CCC(C)CC4)cc3)n2)cc1	7.0	21.9	10.1	44.2	107.3	14.2
COc1cccc(OC)c1OCC(O)CN1CCN(c2ccccc2)CC1 (stereo not given)	nt	nt	-3.2	nt	nt	1.2
Nc1c(S(=O)(=O)O)cc(Nc2cccc(S(N)(=O)=O)c2)c2c1C(=O)c1ccccc1C2=O	29.5	nt	nt	nt	nt	nt
SMILES	Smad3 FoxH1 inh	ERb SRC1 inh	FAK blocker	ERa coact inh	ERa coact pot	Rev-RRE block
CCOC(=O)c1c(NC(C)=O)sc2c(O)c(CN3CCN(CC)CC3)ccc12	14.0	43.9	2.9	53.7*[fluorescence artefact?]	199.9	3.1
O=C(CN1CCN(Cc2ccc(Cl)cc2)C1=O)NCCCN1CCN(c2ccc(F)cc2)CC1	5.5	-4.2	1.1	-5.4	277.4*[fluorescence artefact?]	7.0
COc1ccc(OC)c(NC(=O)CSc2ncccc2C(=O)O)c1	-0.9	26.5	2.3	3.8	80.1	4.2
COc1cc(/C=C(\C#N)c2nc3ccc(C)cc3[nH]2)c([N+](=O)[O-])cc1OC	nt	nt	0.4	nt	nt	9.3
CC(=O)c1c(C)[nH]c(C(=O)OCC(=O)N2CCc3ccccc32)c1C	9.5	16.2	0.2	12.3	229.0*	-3.7
CCc1ccccc1NS(=O)(=O)c1ccc2[nH]cc(C(=O)NCC3CCCO3)c(=O)c2c1 (stereo not given)	5.4	30.7	-0.1	64.7*	22.1	9.7
COc1ccc(/C=C/C(=O)NCc2cn(C)nc2C)cc1COc1ccc(Cl)cc1Br	nt	nt	-1.1	nt	nt	-4.1
N#Cc1ccccc1Cn1c(=O)n(Cc2ccc(C(=O)NCc3ccco3)cc2)c(=O)c2ccccc21	-7.7	48.2	nt	82.1*[fluorescence artefact?]	172.5	nt
C[N+](C)(C)CC(=O)N/N=C/c1c(O)ccc2ccccc12	11.6	nt	nt	nt	nt	nt
C[C@@](N)(Cc1c[nH]c2ccccc12)C(=O)O	1.9	nt	nt	nt	nt	nt
O=C(C[C@@H]1C=Cc2ccccc2N1C(=O)c1ccccc1)c1ccccc1	-1.9	nt	nt	nt	nt	nt
Nc1ncnc2c1nc(-c1ccccc1)n2[C@H]1O[C@@H](CO)[C@H](O)[C@H]1O	13.9	nt	nt	nt	nt	nt
CCNc1nc2[nH]c(=O)c3c(c2s1)OC(N)=C(C#N)C3c1ccc(C)cc1 (stereo not given)	nt	nt	0.0	nt	nt	85.9*[fluorescence artefact?]
Cc1ccc(-n2[nH]c(C)c(/C=N/n3c(C)nc4ccccc4c3=O)c2=O)cc1	-1.6	85.1*	-2.2	-1.3	110.8	11.8
O[C@H](COc1ccccc1)CN1CCCCC1	-6.9	nt	nt	nt	nt	nt
CC(=O)c1c(C)oc2ccc(NS(=O)(=O)c3ccc(O)c(C(=O)O)c3)cc12	-4.3	31.2	-6.0	13.8	62.0	3.4
Cc1c(C)n(CC(O)CN2C(=O)c3ccccc3S2(=O)=O)c2ccccc12 (stereo not given)	6.4	0.7	1.4	1.0	97.3	0.5
CCn1c(SCC(=O)Nc2ccc(C(=O)OC)cc2)nnc1-c1cccs1	-56.7	10.4	1.9	-1.7	304.4*[fluorescence artefact?]	6.5
CCSc1nc2ccccc2n1C(=O)Oc1ccccc1	-6.6	4.2	-2.1	-45.0	496.8*[fluorescence artefact?]	6.0
COc1ccc2nc(N3CCCC3)c(C#N)cc2c1	4.8	7.5	3.7	-5.3	102.9	46.8*
O=C(NCc1ccco1)C1CCCN(S(=O)(=O)c2ccc(Cl)cc2)C1 (stereo not given)	nt	nt	-2.2	nt	nt	-4.1
Cc1ccc(CN=Cc2[nH]c3ccc(Br)c(Cl)c3c2O)cc1	7.2	10.6	1.4	9.6	95.8	115.6*[fluorescence artefact?]
Cn1c(=O)c2c(nc(NCCc3ccccc3)n2CC(=O)NCCc2ccccc2)n(C)c1=O	1.8	33.5	2.1	17.3	229.1*[fluorescence artefact?]	-4.0
COc1ccc(NC(=O)c2cc3cc(OC)ccc3oc2=N)cc1	-2.5	-3.4	nt	9.6	127.5	nt
CCOC(=O)c1c(N)sc(=S)c2c1CCC2	7.7	69.6*	-0.5	54.6*[fluorescence artefact?]	44.8	8.0
